# T cruzi growth-1: T. cruzi intracellular proliferation inhibitors, primary screen, cell-based, beta-gal Tulahuen parasites, NIH3T3 host, luminescence. T. cruzi beta-gal in NIH3T3, GalScreen luminescence, 90 h. inhibition, % at 8.34 µM. 77,000 compounds, 5.9% hits;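 active = mean inhibition above about 93%, with at least 55% of replicates each passing it, limit read from the data, passing the limit was not always enough; inconclusive = only one of those two conditions holds; inactive = neither condition holds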
# KDM4C inh: inhibitors of GASC-1 (KDM4C) histone demethylase, primary screen, biochemical, single concentration HTS. inhibition, % at 12.5 µM. AID 720574, 2013. Lysine-specific demethylase 4C (Homo sapiens), Q9H3R0. GST-KDM4C 2-372, H3K9me3 peptide, LANCE TR-FRET. 96,000 compounds, 0.15% hits;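 active = mean replicate inhibition above about 25%, with at least 55% of replicates also reaching it, limit read from the data, passing the limit was not always enough; inconclusive = only one of those two conditions met; inactive = neither condition met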
# Target sequence (Q9H3R0 2-372 limits assumed): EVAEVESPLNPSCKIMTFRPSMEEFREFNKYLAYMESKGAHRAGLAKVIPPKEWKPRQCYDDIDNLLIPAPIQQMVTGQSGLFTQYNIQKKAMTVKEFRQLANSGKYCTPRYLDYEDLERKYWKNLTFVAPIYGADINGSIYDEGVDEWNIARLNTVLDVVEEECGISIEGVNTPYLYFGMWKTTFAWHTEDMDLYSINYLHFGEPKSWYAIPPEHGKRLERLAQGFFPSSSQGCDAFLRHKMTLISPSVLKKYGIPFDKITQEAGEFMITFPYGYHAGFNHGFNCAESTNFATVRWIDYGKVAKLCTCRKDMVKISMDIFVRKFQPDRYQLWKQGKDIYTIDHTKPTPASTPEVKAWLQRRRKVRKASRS
#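 Material: N-terminal GST-fused human GASC-1 (KDM4C) fragment, residues 2-372. Input: 10 nM enzyme. Incubation: enzyme reaction 30 min, then detection 60 min, both room temperature. Doses: one test concentration per compound. Read-out basis: inhibition from TR-FRET ratio decrease. Detection: LANCE TR-FRET, excitation 340 nm, emissions 618 and 671 nm.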
# IDH1 R132H inh: inhibitors of IDH1 R132H reductase, primary screen, biochemical, plate reader, single point; Isocitrate dehydrogenase [NADP] cytoplasmic (Homo sapiens), O75874; diaphorase/resazurin fluorescence, 60 min; inhibition, % at 10 µM; 70,000 compounds, 0.18% hits; AID 624101, 2012; in the data active = inhibition above about 34%; inconclusive = no clear call, values can overlap the other calls; inactive = below about 11%;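 note: 0% = DMSO and 100% = no enzyme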
# T cruzi growth-2: T. cruzi intracellular proliferation inhibitors, confirmation, cell-based, NIH3T3 host, beta-gal parasite, luminescence, cherry-pick; inhibition, % at 8.35 µM; shares compounds with T cruzi growth-1; 5,600 compounds, 72% hits; T. cruzi beta-gal in NIH3T3, GalScreen luminescence, 90 h;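 active = mean replicate inhibition above about 95% and at least 55% of replicates individually reaching it, limit read from the data; inconclusive = only one of the two criteria is met; inactive = neither criterion is met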
# T cruzi growth-3: inhibitors of intracellular T. cruzi replication, confirmation, NIH3T3 host cells, beta-gal parasites, cherry-pick, set 2 | shares compounds with T cruzi growth-1 | T. cruzi beta-gal in NIH3T3, GalScreen luminescence, 90 h | inhibition, % at 2.09 µM | 5,600 compounds, 21% hits | AID 651740, 2012;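 active = mean inhibition above about 95%, with at least 55% of replicates also reaching it, limit read from the data; inconclusive = meets just one of the two conditions; inactive = meets neither condition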;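 note: plate controls were neutral control median for no effect and positive control median for full effect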
# 3T3 cytotox: cytotoxicity in mouse NIH/3T3 fibroblasts, confirmation, cytotoxicity control for T. cruzi proliferation inhibitor project, cell-based, cherry-pick, single point | shares compounds with T cruzi growth-1 | NIH/3T3 viability, CellTiter-Glo ATP luminescence, 90 h | cytotoxicity (signal decrease), % at 8.35 µM | 5,600 compounds, 14% hits | AID 651742, 2012;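 active = mean signal decrease across replicates above about 35% based on untreated-well scatter, with enough replicates individually passing, limit read from the data; inconclusive = no rule stated though some were filed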;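 note: 0% = median of neutral control wells and 100% = median of positive control wells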
# 3T3 cytotox 2: NIH/3T3 fibroblast cytotoxicity, confirmation, cytotoxicity control, cell-based, cherry-pick, single point, set 2; inhibition, % at 24.9 µM; NIH/3T3 viability, CellTiter-Glo ATP luminescence, 90 h; shares compounds with T cruzi growth-1; AID 651744, 2012; 5,600 compounds, 56% hits;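 active = mean loss of cell viability signal at or above a set limit, and enough replicates individually reaching it; inconclusive = meets only the mean limit or only the replicate share; inactive = meets neither condition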;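 note: 0% = median of neutral control wells and 100% = median of positive control wells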
# * = called active by the depositor; ? = inconclusive; . = no result given; ! = a repeat was not active. The full list was thinned out, with hits kept by preference.
SMILES,T cruzi growth-1,KDM4C inh,IDH1 R132H inh,T cruzi growth-2,T cruzi growth-3,3T3 cytotox,3T3 cytotox 2
CCC(=O)N1CCCCN2[C@H](CO)[C@@H](c3ccc(-c4cccc(C(=O)N(C)C)c4)cc3)[C@@H]2C1,-7,0,.,.,.,.,.
C[C@@H]1CN([C@H](C)CO)C(=O)CCCn2nncc2CO[C@@H]1CN(C)S(=O)(=O)c1cccc(F)c1,144*!,0,-1,103*,1,14,19
CC(C)NC(=O)N(C)C[C@H]1Oc2cc(C#Cc3ccc(F)cc3)ccc2S(=O)(=O)N([C@@H](C)CO)C[C@H]1C,107*,0,0,105*,21,-16,19
O=C(C[C@@H]1CC[C@H]2[C@@H](COC[C@H](O)CN2CCc2ccccc2)O1)NCc1ccc(Oc2ccccc2)cc1,64,-4,.,.,.,.,.
Cc1noc(C)c1NC(=O)N(C)C[C@H]1OCc2cn(nn2)CCCC(=O)N([C@H](C)CO)C[C@@H]1C,-9,.,-1,.,.,.,.
CC(=O)Nc1ccc(S(=O)(=O)Nc2ccc(Oc3cccnc3)cc2)cc1,.,.,0,.,.,.,.
CCc1cnc(N2[C@@H](C#N)[C@@H](c3ccc(C#CC(C)C)cc3)[C@@H]2CO)s1,97*,-1,.,101*,108*,26,74*
COC(=O)c1c(NC(=S)Nc2nc(C)cc(C)n2)sc2c1CCC2,.,.,0,.,.,.,.
CC(C)=CCC[C@@H](C)C/C=N/NC(=O)CCCCCCC(=O)Nc1ccccc1O,.,.,0,.,.,.,.
CC(C)CC#Cc1ccc2c(c1)O[C@H](CN(C)Cc1ccccc1)[C@@H](C)CN([C@H](C)CO)S2(=O)=O,106*,1,0,97*,89,-3,105*
Cc1ccc(N(CC(=O)Nc2cccc3ccccc23)S(C)(=O)=O)cc1Cl,.,.,0,.,.,.,.
Cc1cc(C)cc(N(CC(=O)Nc2ccc(C(N)=O)cc2)S(C)(=O)=O)c1,.,.,0,.,.,.,.
COc1ccc(N(C(C)C(=O)Nc2ccc(C(F)(F)F)cc2)S(C)(=O)=O)cc1 (stereo not given),.,.,0,.,.,.,.
Cc1noc(C)c1S(=O)(=O)Nc1ccc2c(c1)C(=O)N([C@@H](C)CO)C[C@@H](C)[C@H](CN(C)Cc1ccc(C(F)(F)F)cc1)OCCCC[C@@H](C)O2,108*,0,.,103*,116*,-51,105*
COc1ccc(S(=O)(=O)N(C)C[C@@H]2Oc3cc(C#CC4CCCC4)ccc3S(=O)(=O)N([C@@H](C)CO)C[C@@H]2C)cc1,67,-2,.,.,.,.,.
C[C@@H]1CN([C@@H](C)CO)S(=O)(=O)c2ccc(C#CC3CC3)cc2O[C@@H]1CN(C)C(=O)Nc1cc(F)ccc1F,103*,-3,.,114*,79,29,28*
S=C1NC2=C(C(c3ccccc3)N1)N1CCC2CC1 (stereo not given),.,.,-3,.,.,.,.
COc1cccc(NC(=O)N(C)C[C@H]2Oc3ncc(C#Cc4ccc(F)cc4)cc3C(=O)N([C@@H](C)CO)C[C@@H]2C)c1,121*,-4,.,106*,100*,23,38*
COc1ccc(OC)c(NC(=O)CNC(=O)c2ccc(Cl)cc2)c1,.,.,0,.,.,.,.
COc1ccccc1C#Cc1ccc([C@@H]2[C@H]3CN(C(=O)C4CCCC4)CCCCN3[C@H]2CO)cc1,95*,.,.,87,97*,86*,104*
O=C(N/N=C/c1ccccc1Cl)c1ccccn1,.,.,0,.,.,.,.
CC1(C)Cc2c(sc3c2c(=O)n(Cc2ccccc2)c2nnc(SCC(=O)c4ccc(Cl)cc4)n32)CO1,.,.,0,.,.,.,.
CO[C@H]1C=C[C@@](C)(O)/C=C/C(=O)O[C@H](C)[C@@H](C)CC/C=C\1C,.,.,0,.,.,.,.
COc1ccc(-c2ccc3c(c2)[C@@H]2[C@@H](CCN2C(=O)c2ccncc2)[C@H](CO)N3C)cc1,?,1,.,108*,42,-2,10
COC(=O)c1c(NC(=O)CN2C(=O)c3ccccc3S2(=O)=O)sc2c1CCCC2,.,.,0,.,.,.,.
SMILES,T cruzi growth-1,KDM4C inh,IDH1 R132H inh,T cruzi growth-2,T cruzi growth-3,3T3 cytotox,3T3 cytotox 2
CCc1cnc(N2[C@H](CO)[C@H](c3ccccc3)[C@@H]2C#N)s1,-8,0,.,.,.,.,.
O=C(CN1CCCCC1)Nc1sc2c(c1C(=O)Nc1ccc(Br)cc1)CCC2,.,.,0,.,.,.,.
COc1cc(C(C)CC(C)(O)CC(=O)O)oc(=O)c1C (stereo not given),.,.,1,.,.,.,.
CCC(=O)N1CC(=O)N2[C@H](CO)[C@@H](c3ccc(-c4ccccc4F)cc3)[C@@H]2C1,.,0,.,.,.,.,.
C[C@@H]1CN([C@@H](C)CO)S(=O)(=O)c2ccc(-c3ccc(F)cc3)cc2O[C@H]1CN(C)C(=O)C1CCC1,85,1,.,.,.,.,.
CCNC(=O)C[C@@H]1CC[C@H]2[C@@H](COc3ccc(NC(=O)Cc4ccccc4)cc3C(=O)N2C)O1,105*,0,.,104*,4,15,23
Cc1ccc(-c2ccc3c(c2)O[C@@H](CN(C)Cc2ccccn2)[C@H](C)CN([C@@H](C)CO)S3(=O)=O)cc1,119*,-1,-3,98*,82,64*,103*
N#C[C@@H]1[C@@H](c2ccc(C3=CCCCC3)cc2)[C@@H](CO)N1C(=O)c1ccccn1,102*,2,.,72,3,-7,5
CCC(=O)NC[C@@H]1[C@H](c2ccc(-c3cccc(F)c3)cc2)[C@H](CO)N1C(=O)CC,?,-1,.,12,-19,-8,-10
C[C@@H]1CCCCO[C@H](CN(C)S(=O)(=O)c2cccs2)[C@@H](C)CN([C@@H](C)CO)C(=O)c2cc(NC(=O)Nc3ccccc3)ccc2O1,?,0,1,107*,42,8,25
